Columns and labels:
Echinochloa crus-galli [1] = assay: Herbicidal activity against Echinochloa crus-galli (barnyard grass) assessed as growth inhibition at 150 g of active ingredient/ha administered using post-emergence treatment measured 15 days post treatment protocol under greenhouse conditions; type: functional
Procedure, shortened: (§1)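 Test agents were formulated as 100 g/L emulsified concentrates (DMF solvent, TW-80 emulsifier), diluted with water and sprayed postemergence on pot-grown weeds. Seeds were sown 1-3 cm deep in clay soil (pH 6.5, 1.6% organic matter, 37.3% clay, CEC […]) and grown at 15–30 °C in a greenhouse. Dicots were treated at the two-leaf stage. Untreated and DMF-treated plants served as controls. Activity was scored visually 15 days after treatment.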

Zea mays [2] = assay: Phytotoxicity against Zea mays (maize) plant assessed as growth inhibition at 450 g of active ingredient/ha administered using post-emergence treatment measured 30 days post treatment protocol under greenhouse conditions; type: organism-based; details: in vivo, other, 720 h
Procedure, shortened: (§2)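 Compounds were formulated as 100 g/L emulsified concentrates in DMF with TW-80 as emulsifier, then diluted with water to the required concentration. They were applied postemergence to pot-grown plants in a greenhouse. The soil was clay, pH 6.5, with 1.6% organic matter, 37.3% clay particles and CEC 12.1 mol/kg. Sulfentrazone served as the reference control.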

Zea mays [3] = assay: Phytotoxicity against Zea mays (maize) plant assessed as growth inhibition at 300 g of active ingredient/ha administered using post-emergence treatment measured 30 days post treatment protocol under greenhouse conditions; type: organism-based; details: in vivo, other, 720 h; procedure, shortened: as §2
[4] = Phytotoxicity against Zea mays (maize) plant assessed as growth inhibition at 75 g of active ingredient/ha administered using post-emergence treatment measured 30 days post treatment protocol under greenhouse conditions; type: organism-based; details: in vivo, read-out: GI; procedure, shortened: as §2
Glycine max [5] = assay: Phytotoxicity against Glycine max (soybean) plant assessed as growth inhibition at 450 g of active ingredient/ha administered using post-emergence treatment measured 30 days post treatment protocol under greenhouse conditions; type: organism-based; details: in vivo, other, 720 h; procedure, shortened: as §2
Glycine max [6] = assay: Phytotoxicity against Glycine max (soybean) plant assessed as growth inhibition at 150 g of active ingredient/ha administered using post-emergence treatment measured 30 days post treatment protocol under greenhouse conditions; type: organism-based; details: in vivo, other, 720 h; procedure, shortened: as §2
[7] = Phytotoxicity against Glycine max (soybean) plant assessed as growth inhibition at 75 g of active ingredient/ha administered using post-emergence treatment measured 30 days post treatment protocol under greenhouse conditions; type: organism-based; details: in vivo, read-out: GI; procedure, shortened: as §2
Setaria viridis = assay: Herbicidal activity against Setaria viridis (green foxtail) assessed as growth inhibition at 37.5 g of active ingredient/ha administered using post-emergence treatment measured 15 days post treatment protocol under greenhouse conditions; type: functional; procedure, shortened: as §1
Digitaria sanguinalis [8] = assay: Herbicidal activity against Digitaria sanguinalis (hairy crabgrass) assessed as growth inhibition at 75 g of active ingredient/ha administered using post-emergence treatment measured 15 days post treatment protocol under greenhouse conditions; type: functional; procedure, shortened: as §1
Digitaria sanguinalis [9] = assay: Herbicidal activity against Digitaria sanguinalis (hairy crabgrass) assessed as growth inhibition at 37.5 g of active ingredient/ha administered using post-emergence treatment measured 15 days post treatment protocol under greenhouse conditions; type: functional; procedure, shortened: as §1
Senna tora = assay: Herbicidal activity against Senna tora assessed as growth inhibition at 75 g of active ingredient/ha administered using post-emergence treatment measured 15 days post treatment protocol under greenhouse conditions; type: functional; procedure, shortened: as §1
Chenopodium album [10] = assay: Herbicidal activity against Chenopodium album assessed as growth inhibition at 37.5 g of active ingredient/ha administered using post-emergence treatment measured 15 days post treatment protocol under greenhouse conditions; type: functional; procedure, shortened: as §1
Chenopodium album [11] = assay: Herbicidal activity against Chenopodium album assessed as growth inhibition at 150 g of active ingredient/ha administered using post-emergence treatment measured 15 days post treatment protocol under greenhouse conditions; type: functional; procedure, shortened: as §1
Echinochloa crus-galli [12] = assay: Herbicidal activity against Echinochloa crus-galli (barnyard grass) assessed as growth inhibition at 75 g of active ingredient/ha administered using post-emergence treatment measured 15 days post treatment protocol under greenhouse conditions; type: functional; procedure, shortened: as §1
Cerastium arvense = assay: Herbicidal activity against Cerastium arvense assessed as growth inhibition at 150 g of active ingredient/ha administered using post-emergence treatment measured 15 days post treatment protocol under greenhouse conditions; type: functional; procedure, shortened: as §1
Eclipta prostrata = assay: Herbicidal activity against Eclipta prostrata assessed as growth inhibition at 37.5 g of active ingredient/ha administered using post-emergence treatment measured 15 days post treatment protocol under greenhouse conditions; type: functional; procedure, shortened: as §1
Amaranthus retroflexus [13] = assay: Herbicidal activity against Amaranthus retroflexus assessed as growth inhibition at 75 g of active ingredient/ha administered using post-emergence treatment measured 15 days post treatment protocol under greenhouse conditions; type: functional; procedure, shortened: as §1
Amaranthus retroflexus [14] = assay: Herbicidal activity against Amaranthus retroflexus assessed as growth inhibition at 37.5 g of active ingredient/ha administered using post-emergence treatment measured 15 days post treatment protocol under greenhouse conditions; type: functional; procedure, shortened: as §1
Triticum aestivum [15] = assay: Phytotoxicity against Triticum aestivum (wheat) plant assessed as growth inhibition at 300 g of active ingredient/ha administered using post-emergence treatment measured 30 days post treatment protocol under greenhouse conditions; type: organism-based; details: in vivo, other, 720 h; procedure, shortened: as §2
Triticum aestivum [16] = assay: Phytotoxicity against Triticum aestivum (wheat) plant assessed as growth inhibition at 150 g of active ingredient/ha administered using post-emergence treatment measured 30 days post treatment protocol under greenhouse conditions; type: organism-based; details: in vivo, other, 720 h; procedure, shortened: as §2
[17] = Phytotoxicity against Triticum aestivum (wheat) plant assessed as growth inhibition at 75 g of active ingredient/ha administered using post-emergence treatment measured 30 days post treatment protocol under greenhouse conditions; type: organism-based; details: in vivo, read-out: GI; procedure, shortened: as §2
Brassica napus = assay: Phytotoxicity against Brassica napus (oilseed rape) assessed as growth inhibition at 450 g of active ingredient/ha administered using post-emergence treatment measured 30 days post treatment protocol under greenhouse conditions; type: organism-based; details: in vivo, other, 720 h; procedure, shortened: as §2

SMILES: CCS(=O)(=O)Nc1cc(-n2nc(C)n(Cc3ccccc3/C(=N\OC)C(=O)OC)c2=O)c(F)cc1Cl
- growth inhibition (GI) (Echinochloa crus-galli [1]): 50%
- Activity (Zea mays [2]): Toxic
- Activity (Zea mays [3]): Toxic
- inhibition at 720 h [4]: 40%
- Activity (Glycine max [5]): Toxic
- Activity (Glycine max [6]): Toxic
- inhibition at 720 h [7]: 60%
- growth inhibition (GI) (Setaria viridis): <50%
- growth inhibition (GI) (Digitaria sanguinalis [8]): 50%
- growth inhibition (GI) (Digitaria sanguinalis [9]): 50%
- growth inhibition (GI) (Senna tora): >80%
- growth inhibition (GI) (Chenopodium album [10]): 50%
- growth inhibition (GI) (Chenopodium album [11]): >80%
- growth inhibition (GI) (Echinochloa crus-galli [12]): 50%
- growth inhibition (GI) (Cerastium arvense): 100%
- growth inhibition (GI) (Eclipta prostrata): >80%
- growth inhibition (GI) (Amaranthus retroflexus [13]): >80%
- growth inhibition (GI) (Amaranthus retroflexus [14]): >80%
- Activity (Triticum aestivum [15]): Toxic
- Activity (Triticum aestivum [16]): Toxic
- inhibition at 720 h [17]: 40%
- Activity (Brassica napus): Toxic
